Source: PubChem (several laboratories)
NOD2 RIPK2 PPI – NOD2-RIPK2 protein interaction inhibition; inhibition, % at 4.98 µM; hit rate 0.38% among 360,000; CHO BLA complementation NOD2-RIPK2, CCF4 ratio; in the data active = inhibition above about 21%
UPR CHOP act – activators of apoptotic arm of unfolded protein response (CHOP); CHO-CHOP luciferase reporter, UPR activation, luminescence; percent of tunicamycin response over DMSO baseline; activation, % at 10 µM; hit rate 0.34% among 330,000;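 active = at 10 µM dose, activation of 40% or more, normalized to positive control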
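Evaluation: % reporter activation, DMSO baseline versus tunicamycin full activation; System: CHO-CHOP luciferase reporter cell line; Input: 500 cells/well; Incubation: 6 h compound treatment, 37 °C; Measured by: Steady-Glo luciferase luminescence; Dosing: one dose, 10 µM in 0.5% DMSO; Buffer or medium: F12 medium, 10% FBS; Benchmarks: positive tunicamycin 10 µg/mL, negative DMSO alone.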
TLR9-MyD88 block – TLR9-MyD88 interaction inhibition | hit rate 0.21% among 340,000 | AID 504734 | Q9NR96+Q99836 | inhibition, % at 4.98 µM | CHO BLA complementation TLR9-MyD88, CCF4 FRET ratio;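 active = inhibition above the mean over all tested compounds plus 3 SD, cut at about 21% in these data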
CHOP inh – CHOP inhibition in unfolded protein response | CHO-K1 CHOP-promoter luciferase, tunicamycin-induced, 15-18 h | inhibition, % at 10 µM | hit rate 3.8% among 220,000 | AID 2732;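 active = compounds that reduced the stress-induced luciferase reporter signal by more than about 70% of percent inhibition, limit read from the data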
UPR XBP1 act – adaptive UPR (XBP1) activation; hit rate 0.33% among 330,000; activation, % at 20 µM; AID 463104; CHO-XBP1 luciferase reporter, IRE1-XBP1 UPR activation, luminescence; percent of tunicamycin response, DMSO as zero;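 active = versus positive control, 20 µM dose yields 30% or more activation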
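Assay system: IRE1-XBP1 luciferase reporter CHO line. Input: 1000 cells/well. Buffer or medium: F12 with 10% serum. Doses: 20 µM, 1% DMSO. Times: overnight seeding at 37 °C, 6 h compound treatment at 37 °C. Technique: Steady-Glo luciferase glow luminescence, 10 min after reagent addition.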
TLR4-MyD88 BLA – TLR4-MyD88 interaction inhibition in cells; O00206+Q99836; hit rate 0.18% among 200,000; HeLa CL3-4 TLR4/MyD88 BLA complementation, FRET ratio; inhibition, % at 8.4 µM; in the data active = inhibition above about 25%
Target sequence (O00206 whole entry, looked up): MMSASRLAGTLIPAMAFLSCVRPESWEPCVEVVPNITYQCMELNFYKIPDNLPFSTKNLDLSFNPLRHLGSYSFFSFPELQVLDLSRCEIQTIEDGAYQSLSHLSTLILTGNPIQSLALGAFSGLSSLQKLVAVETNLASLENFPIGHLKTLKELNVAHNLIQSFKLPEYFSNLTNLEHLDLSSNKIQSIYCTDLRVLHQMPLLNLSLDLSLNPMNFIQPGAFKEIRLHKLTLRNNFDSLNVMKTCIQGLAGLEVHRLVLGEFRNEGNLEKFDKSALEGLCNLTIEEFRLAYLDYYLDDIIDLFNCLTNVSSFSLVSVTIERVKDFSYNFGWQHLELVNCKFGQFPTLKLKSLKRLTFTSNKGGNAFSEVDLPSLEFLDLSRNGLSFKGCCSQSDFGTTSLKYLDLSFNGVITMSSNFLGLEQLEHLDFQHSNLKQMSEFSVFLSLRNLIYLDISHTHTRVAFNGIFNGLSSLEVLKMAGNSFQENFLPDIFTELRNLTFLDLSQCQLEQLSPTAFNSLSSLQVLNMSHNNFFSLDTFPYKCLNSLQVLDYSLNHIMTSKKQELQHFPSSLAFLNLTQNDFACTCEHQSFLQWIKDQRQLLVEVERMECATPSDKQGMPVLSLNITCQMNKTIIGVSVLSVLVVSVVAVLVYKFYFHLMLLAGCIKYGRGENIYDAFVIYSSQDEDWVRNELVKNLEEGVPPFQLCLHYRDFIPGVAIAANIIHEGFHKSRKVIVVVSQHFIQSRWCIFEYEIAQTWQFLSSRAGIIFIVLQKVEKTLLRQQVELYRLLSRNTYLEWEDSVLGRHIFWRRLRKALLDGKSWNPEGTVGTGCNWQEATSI
Target sequence (Q99836 whole entry, looked up): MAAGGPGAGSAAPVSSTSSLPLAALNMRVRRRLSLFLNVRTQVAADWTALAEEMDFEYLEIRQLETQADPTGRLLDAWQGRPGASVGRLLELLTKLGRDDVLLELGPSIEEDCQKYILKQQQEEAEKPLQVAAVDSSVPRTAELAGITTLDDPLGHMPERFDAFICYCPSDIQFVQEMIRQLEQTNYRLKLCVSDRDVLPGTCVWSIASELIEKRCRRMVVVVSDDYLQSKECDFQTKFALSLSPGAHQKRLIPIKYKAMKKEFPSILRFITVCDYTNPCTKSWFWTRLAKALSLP
CHOP confirm – confirmation of CHOP induction inhibitors; AID 504437; CHO-CHOP promoter luciferase reporter, tunicamycin-induced, luminescence; hit rate 45% among 2,100; shares compounds with CHOP inh; inhibition, % at 10 µM;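 active = mean of three repeat readings of reporter signal inhibition above a set limit, cut at about 70% in these data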
Of the large screens only hits and unclear results are named; the others gave an inactive call (follow-up assays come after a bar, where shown). Many of the other results were omitted from the sample, so hits are more common in it than they were.

CCCn1c(SCC(=O)c2ccc3c(c2)NC(=O)CO3)nc2ccccc21	CHOP inh 102.7 | CHOP confirm inactive
Cc1ccc(CNCC(O)(c2ccccc2)c2ccc(Cl)cc2)cc1 (centres undefined)	CHOP inh 99.2 (no result: UPR CHOP act, UPR XBP1 act) | CHOP confirm 134.7
O=C(O)c1ccccc1-c1csc(-c2ccccc2)n1	none
CCOC(=O)C(Cc1ccc(NC(=O)/C(=C\c2ccccc2)NC(=O)c2ccccc2)cc1)N1C(=O)c2ccccc2C1=O (centres undefined)	none
CCOC(=O)Cc1nnc2c(Nc3ccc(Cl)cc3)nc3nonc3n12	CHOP inh 105 | CHOP confirm inactive
O=S(=O)(Nc1ccc(-c2csc(-c3ccccc3)n2)cc1)c1ccccc1	CHOP inh 100 | CHOP confirm inactive
CCN(CC)c1ccc(/C=N/NC(=O)c2cccc(S(=O)(=O)Nc3ccccc3OC)c2)cc1	none
Cc1cc2occ(CC(=O)NCc3cccs3)c2cc1C(C)C	none
Cc1nc2ccccn2c1C(=O)N=Nc1c(O)n(CCC(C)C)c2ccccc12	CHOP inh 101.5 | CHOP confirm 105.0
OCCNc1ncnc2c1ncn2[C@H]1CN(Cc2ccc(Cl)cc2)C[C@@H](CO)O1	none (no result: UPR CHOP act, TLR9-MyD88 block, CHOP inh, UPR XBP1 act, TLR4-MyD88 BLA)
Clc1ccc(-c2csc(N/N=C/c3cccnc3)n2)c(Cl)c1	CHOP inh 98.0 | CHOP confirm 87.2
O=C(COC(=O)/C=C/c1ccc(Br)o1)NCCCN1CCCC1=O	none
COCCn1c(=NC(=O)c2ccc(S(=O)(=O)N3CCc4ccccc4C3)cc2)sc2cc(S(N)(=O)=O)ccc21	none
CC1Cc2ccccc2N1S(=O)(=O)c1cccc(C(=O)NCCCO)c1 (centres undefined)	none
O=C1c2ccccc2C(=O)N1c1nccs1	none (no result: UPR CHOP act, CHOP inh, UPR XBP1 act, TLR4-MyD88 BLA)
CCOC(=O)Cc1csc(NC(=O)NC2(C(F)(F)F)Oc3cc(Cl)c(Cl)cc3O2)n1	CHOP inh 102.3 | CHOP confirm 110.0
CN1OC[C@@H]2CN(Cc3cc(Cl)cc(Cl)c3)[C@H](c3cccc(Br)c3)C[C@@H]21	none (no result: UPR CHOP act, CHOP inh, UPR XBP1 act, TLR4-MyD88 BLA)
Cc1ccccc1C(=O)N1CCC(C(=O)N2CCN(S(=O)(=O)c3ccccc3F)CC2)CC1	none
O=C(NNc1ccccc1Br)C(O)(c1cccc(C(F)(F)F)c1)c1cccc(C(F)(F)F)c1	CHOP inh 103 | CHOP confirm 118
COc1ccc(C)cc1NC(=O)CCc1ccc(S(=O)(=O)N2CCOCC2)cc1	none (no result: CHOP inh, TLR4-MyD88 BLA)
Cc1nc2oc(C(=O)c3ccc(Br)cc3)c(N)c2c2c1COC(C)(C)C2	CHOP inh 100.8 | CHOP confirm inactive
CCCc1nc2oc(C(=O)c3ccccc3)c(N)c2c2c1COC(C)(C)C2	CHOP inh 109.9 | CHOP confirm 97.3
COc1ccc(/C=C2\SC(=S)N(CCC(=O)N(CCO)c3ccccc3)C2=O)cc1OC	none (no result: CHOP inh, TLR4-MyD88 BLA)
COc1cccc(/C=N\NC(=O)c2ccc(Cn3cc(Br)c([N+](=O)[O-])n3)o2)c1O	CHOP inh 97.0 | CHOP confirm inactive
CCOc1ccc2nc(NCCNC(=O)Nc3cccc(C)c3)c(C#N)cc2c1	CHOP inh 102.9 | CHOP confirm inactive
O=C(NCCC(=O)N1CCN(Cc2c(F)cccc2Cl)CC1)c1ccc(Cl)cc1	none (no result: CHOP inh, TLR4-MyD88 BLA)
COc1ccc(/C=C/C(=O)NC(=S)NNC(=O)c2cccnc2)cc1	CHOP inh 97.6 | CHOP confirm 77.0
CC(C)(C)c1cc(OC(=O)c2ccccc2F)ccc1O	CHOP inh 104.9 | CHOP confirm inactive
FC(F)(F)c1cc(-c2cccs2)nc(-n2cc(Br)cn2)n1	CHOP inh 96.7 | CHOP confirm 73.0
COc1ccc(C2CC(c3c(-c4ccccc4)c4cc(Cl)ccc4[nH]c3=O)=NN2S(C)(=O)=O)cc1OC (centres undefined)	CHOP inh 107.7 | CHOP confirm 125.0
N#C/C(=C(/O)c1ccc([N+](=O)[O-])o1)c1nc2ccccc2[nH]1	none (no result: TLR4-MyD88 BLA)
O=c1cc(O)nc(SCc2ccccc2)n1-c1ccccc1	none
